Hits are enriched below; roughly 6.7% of the tested compounds scored in any of these assays.
GRIN3A LBD mod: modulators (binders) of human NR3A ligand-binding domain. AID 1259313. NR3A LBD differential scanning fluorimetry, Tm shift; 0% = protein alone, 100% = glycine-bound protein. hit rate 2.5% among 340,000. Tm shift relative to glycine control, % at 25 µM;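 active means melting temperature shift of at least 10% of the positive control shift, at one fixed dose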
Beta apoptosis: blocks beta cell apoptosis; INS-1E cytokine-induced death, ATP luminescence, 48 h; percent of positive-control rescue, neutral wells zero; protection from apoptosis, % (no concentration beside the values); hit rate 0.8% among 300,000;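 active means Every replicate reaches about 75%, or at least half do and their mean reaches it too, limit read from the data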;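 further: 0% = cytokine-treated negative control wells and 100% = positive control rescue; higher means more ATP so stronger rescue from cytokine killing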
CHOP inhibitor: blocks CHOP induction under ER stress; hit rate 3.8% among 220,000; inhibition, % at 10 µM; CHO-K1 CHOP-promoter luciferase, tunicamycin-induced, 15-18 h;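 active means compounds that reduced the stress-induced luciferase reporter signal by more than about 70% of percent inhibition, limit read from the data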;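 further: 0% = tunicamycin plus vehicle and 100% = wells without tunicamycin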
PREPL inh: inhibits the human prolyl oligopeptidase-like enzyme; hit rate 0.68% among 320,000; AID 2751; recombinant PREPL, fluorescence polarization activity-based probe; Q4J6C6; inhibition, % at 5.96 µM; in the data active means inhibition above about 43%;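 further: 0% = enzyme with DMSO and 100% = wells lacking enzyme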
Target sequence (Q4J6C6 whole entry, looked up): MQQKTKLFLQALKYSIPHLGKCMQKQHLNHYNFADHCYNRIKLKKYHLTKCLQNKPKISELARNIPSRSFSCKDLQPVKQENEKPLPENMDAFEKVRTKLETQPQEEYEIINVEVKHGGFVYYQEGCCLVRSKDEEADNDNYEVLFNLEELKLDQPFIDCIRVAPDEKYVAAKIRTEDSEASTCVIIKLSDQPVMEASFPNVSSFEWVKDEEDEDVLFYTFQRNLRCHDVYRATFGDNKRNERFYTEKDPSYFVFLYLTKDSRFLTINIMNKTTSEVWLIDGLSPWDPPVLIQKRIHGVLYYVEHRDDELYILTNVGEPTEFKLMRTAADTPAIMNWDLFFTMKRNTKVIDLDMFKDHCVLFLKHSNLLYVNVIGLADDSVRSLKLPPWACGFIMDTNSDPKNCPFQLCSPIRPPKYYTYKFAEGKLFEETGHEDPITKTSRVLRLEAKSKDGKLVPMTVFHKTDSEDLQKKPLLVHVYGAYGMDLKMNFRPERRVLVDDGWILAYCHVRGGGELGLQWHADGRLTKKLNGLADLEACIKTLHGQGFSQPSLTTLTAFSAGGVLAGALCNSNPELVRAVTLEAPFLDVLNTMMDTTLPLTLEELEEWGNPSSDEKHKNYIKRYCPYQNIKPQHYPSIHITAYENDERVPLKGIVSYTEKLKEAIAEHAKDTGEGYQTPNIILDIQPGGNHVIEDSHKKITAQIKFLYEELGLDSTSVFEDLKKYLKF
T cruzi inh: T. cruzi replication inhibition; T. cruzi beta-gal in NIH3T3, luminescence, 90 h; inhibition, % (test concentration not listed); hit rate 1.4% among 300,000;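 active means mean inhibition across valid replicates above about 55%, limit read from the data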;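 further: signal also drops with host cell toxicity which is not excluded here; 0% = plate median of DMSO wells and 100% = zero luminescence signal; higher percent means less beta-gal luminescence so fewer parasites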
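System: Mouse NIH/3T3 fibroblasts infected with β-gal-expressing T. cruzi Tulahuen C4 | Quantity: NIH/3T3 cells, 5,000 per well | Reagent: 5000 reporter trypomastigotes per well | Dosing: Compound pinned at 50 nL/well, DMSO | Schedule: 3 h host attachment, then at least 90 h co-culture | Detection: GalScreen luminescence, 60 min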
CSC inhib: blocks cancer stem cells. hit rate 1.1% among 300,000. AID 2717. cancer stem cell-like cells viability, luminescence. inhibition, % at 7.5 µM; in the data active means inhibition above about 75%; tested in HMLE shEcad cells
* = called active by the depositor; · = no result given.

SMILES	GRIN3A LBD mod	Beta apoptosis	CHOP inhibitor	PREPL inh	T cruzi inh	CSC inhib
O=C(CSc1ccccc1)N(c1ccc(Br)cc1)c1nccs1	-1.7	-6.7	46.9	10.9	13.5	7.7
CNc1ccc(Br)cc(C(=O)/C=C/c2cccc(OC)c2OC)c1=O	-0.9	-9.8	-86.5	3.0	46.9	22.9
CC(/C=N/NC(=O)c1nnn(-c2nonc2N)c1C(C)C)=C\c1ccccc1	27.4*	6.0	·	3.7	7.8	31.2
Cc1nnc(-c2cccc(Br)c2)c2cn(-c3cccc(Br)c3)nc12	-2.6	5.4	75.3*	11.7	59.5*	22.9
CCN(CC)S(=O)(=O)c1ccc(NC(=O)CSc2nnc(-c3ccc(F)cc3)o2)cc1	2.5	-3.2	94.4*	2.7	23.6	2.7
COc1ccc(NC(=O)COC(=O)c2cc([N+](=O)[O-])ccc2N2CCOCC2)cc1	0.3	-0.6	·	9.5	1.8	-10.3
N#Cc1c(NC(=O)c2ccc([N+](=O)[O-])o2)sc2c1CCC2	-2.0	13.4	·	5.0	31.6	24.5
COc1cccc(C(=O)n2c(SC)nc3cc4c(cc32)OCCO4)c1	0.3	-3.1	-30.5	11.9	-14.2	0.8
CCOC(=O)N1CCN(Cc2ccc(O)c3ncccc23)CC1	-3.0	-1.1	7.4	2.2	33.6	45.9
C[N+](C)(C)CC(=O)N1CCN(c2ccc3ccccc3n2)CC1	-1.2	-7.3	·	·	-8.1	-0.3
C#CCOCCOCCOCCNc1nc(N2CCN(C(=O)[C@H](Cc3cc4ccccc4[nH]3)n3cc([C@@H](N)Cc4ccc(O)cc4)nn3)CC2)nc(N2CCN(C(=O)[C@H](Cc3cc4ccccc4[nH]3)n3cc([C@@H](N)CC(C)C)nn3)CC2)n1	-12.8	·	-14.1	·	·	·
Cc1c(-c2ccccc2)oc2c(C(=O)N3CCN(c4ccccc4F)CC3)cccc2c1=O	-1.8	5.5	71.3*	-2.5	16.9	-4.8
O=C1NC(c2cccc(OCc3ccccc3)c2)Nc2ccccc21 (stereo unspecified)	12.6*	·	·	·	·	·
Cc1cccc2sc(N(CCCN(C)C)C(=O)c3nc4ccccc4s3)nc12	-6.1	1.8	75.1*	-1.0	44.5	2.6
COc1ccc(C(=O)OCC(=O)c2ccc3c(c2)NC(=O)CO3)cc1S(=O)(=O)N1CCOCC1	-1.3	-3.9	·	2.5	·	-20.9
O=C1OC[C@H]2CCCN2C(=O)[C@@H](CC(=O)N(CCO)Cc2ccccc2)C/C=C\C[C@@H]1Cc1ccc(F)cc1	-1.8	-2.4	·	28.3	·	·
N#Cc1ccc(-c2cccnc2)nc1SCC(=O)Nc1sc2c(c1C#N)CCC2	-0.5	0.8	56.1	-30.1	-3.8	11.9
Cc1cccc(-c2nc(CS(=O)CC(=O)NCCc3ccc(Cl)cc3)c(C)o2)c1 (stereo unspecified)	-1.1	-0.4	·	-22.2	22.3	-4.8
Cc1[nH]nc(-c2ccc(O)cc2O)c1-c1ccc(Cl)cc1	22.7*	4.7	46.2	-4.6	3.7	29.9
Cc1onc(-c2c(F)cccc2Cl)c1C(=O)NC(=S)NCc1cccnc1	-4.8	·	-5.0	-8.2	32.2	·
COc1ccc2nc(NC(=O)CSC(C)C(=O)Nc3cc(C)on3)sc2c1 (stereo unspecified)	-0.6	7.7	·	-5.6	-16.7	-0.7
CCOC(=O)c1c(NC(=S)N2CCCCC2)sc2c1CCN(C(=O)OCC)C2	3.3	23.8	32.2	7.2	13.5	93.3*
Cc1cccc(NC(=O)Nc2ccc(Oc3c(F)c(F)c(F)c(F)c3F)cc2)c1	·	14.0	9.8	12.1	36.4	17.8
Cc1cccc(-c2cc3nc4c(c(N5CCCC(O)C5)n3n2)CCC4)c1 (stereo unspecified)	-2.1	6.5	17.6	25.6	23.4	2.9
CSc1nc(N)nc(SCC(=O)C(C)(C)C)c1C#N	-34.0	1.4	5.8	-2.3	30.7	-10.6
SMILES	GRIN3A LBD mod	Beta apoptosis	CHOP inhibitor	PREPL inh	T cruzi inh	CSC inhib
COc1cc(OC)cc(C(=O)N[C@H](C(=O)NC2CCCc3ccccc32)C(C)C)c1 (stereo partly specified)	-1.0	-5.5	·	14.4	·	12.2
N#Cc1c(C(F)(F)F)cc(-c2ccccc2)nc1SCC(=O)Nc1sc2c(c1C#N)CCC2	10.5*	-4.1	73.7*	6.7	-3.0	6.6
CCOC(=O)c1[nH]c(C)c(C(=O)OCC(=O)Nc2sc3c(c2C#N)CCCCC3)c1C	-0.4	14.2	84.1*	6.5	16.3	-7.4
Nc1ccc(NC(=O)c2ccc(C(=O)Nc3ccc(N)cc3)cc2)cc1	-0.6	-3.6	-21.5	0.8	-3.2	-5.1
O=C(CCN1C(=O)/C(=C/c2ccccc2F)SC1=S)NC1C=CS(=O)(=O)C1 (stereo unspecified)	-0.3	-11.7	·	12.6	11.7	7.9
COc1ccc(NC2CCCN(C(=O)C3=NN(C)C(=O)CC3)C2)cc1OC (stereo unspecified)	-0.2	-3.0	·	-0.2	-6.5	-11.0
COc1ccc2c(c1)C=C(CN1CCN(C(C)C)C(CCO)C1)CO2 (stereo unspecified)	-0.9	-7.0	9.8	18.1	45.8	25.3
CC(C)c1cccc(-c2ccc3c(c2)S(=O)(=O)c2cccc(C(=O)O)c2C3=O)c1	24.2*	-3.6	·	7.7	·	18.3
CCCS(=O)(=O)c1c(S(=O)(=O)CCC)c2c(C)cccn2c1C(N)=O	1.2	-8.8	-3.7	20.3	-13.1	-12.5
COc1ccc(NC(=O)c2cc(-c3ccc(C)c(C)c3O)n[nH]2)cc1Cl	24.5*	10.0	·	2.4	-4.2	17.7
CCOC(=S)SCC(=O)Nc1nc(-c2ccc(Br)cc2)cs1	8.6	28.4	81.7*	-15.2	52.9	85.2*
COCCn1c(SCC(=O)NC(=O)NC(C)C)nc2ccccc21	-6.6	-7.5	26.3	-4.4	-12.4	-4.2
Cc1ccc(C(C(=O)NC2CCCC2)N(Cc2ccc(F)cc2)C(=O)c2csnn2)o1 (stereo unspecified)	2.0	-4.4	70.8*	4.1	3.3	-2.7
Cc1ccc(N/C(N)=N/c2nc(C)cc(C)n2)cc1	-1.4	-3.9	9.6	-0.1	31.7	11.1
O=C1/C(=C\c2ccc(O)c(O)c2)SC(=S)N1Cc1ccccc1	29.2*	-1.2	·	·	3.6	104.5*
Cn1nc(C(F)(F)F)c2cc(NC(=O)OCc3ccc(F)cc3)sc21	-2.2	2.3	50.1	23.3	35.6	-7.6
CCCCCCCC#Cc1ccccc1/C=N/S(=O)c1ccc(C)cc1 (stereo unspecified)	15.8*	20.3	9.7	-0.8	·	5.8
S=C(NCCSCc1ccc(Cl)cc1Cl)Nc1ccccc1	17.0*	-0.2	81.0*	-1.7	-21.4	52.6
COc1cc(/C=C2\SC(=Nc3ccc(Cl)c(C(=O)O)c3)NC2=O)c(Br)c(Br)c1O	12.9*	·	·	·	-8.6	·
CCN=C1S/C(=C\c2ccc(O)c(OCC)c2)C(=O)N1CC	-0.9	-1.1	42.0	20.4	-25.5	66.5
